Results from ChEMBL document CHEMBL1148422, “N-isoquinolin-5-yl-N'-aralkyl-urea and -amide antagonists of human vanilloid receptor 1” (Bioorg Med Chem Lett, 2004).
pIC50, pKi: −log10 of the molar value.

What was measured:
[1] = target: T1, Transient receptor potential cation channel subfamily V member 1 (Homo sapiens, UniProt Q8NER1); test: Antagonistic activity towards human vanilloid receptor subtype 1 expressed in HEK293 cell […], as inhibition of agonist-induced intracellular [Ca2+] levels.; type: functional, cell-based
[2] = target: T1, Transient receptor potential cation channel subfamily V member 1; test: Binding affinity towards human vanilloid receptor subtype 1 expressed in HEK293 cell membrane using [3H]-RTX as radioligand.; type: cell membranes
Procedure, shortened: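 Membranes from hVR1/HEK293 cells homogenized twice with a Polytron in 20 mM HEPES pH 7.4 with 5.8 mM NaCl, 320 mM sucrose, 2 mM MgCl2, 0.75 mM CaCl2 and 5 mM KCl. Spun at 3000 rpm for 10 min; supernatant spun at 18,000 rpm for 20 min; pellet taken up in assay buffer.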

T1 sequence (Q8NER1 whole entry): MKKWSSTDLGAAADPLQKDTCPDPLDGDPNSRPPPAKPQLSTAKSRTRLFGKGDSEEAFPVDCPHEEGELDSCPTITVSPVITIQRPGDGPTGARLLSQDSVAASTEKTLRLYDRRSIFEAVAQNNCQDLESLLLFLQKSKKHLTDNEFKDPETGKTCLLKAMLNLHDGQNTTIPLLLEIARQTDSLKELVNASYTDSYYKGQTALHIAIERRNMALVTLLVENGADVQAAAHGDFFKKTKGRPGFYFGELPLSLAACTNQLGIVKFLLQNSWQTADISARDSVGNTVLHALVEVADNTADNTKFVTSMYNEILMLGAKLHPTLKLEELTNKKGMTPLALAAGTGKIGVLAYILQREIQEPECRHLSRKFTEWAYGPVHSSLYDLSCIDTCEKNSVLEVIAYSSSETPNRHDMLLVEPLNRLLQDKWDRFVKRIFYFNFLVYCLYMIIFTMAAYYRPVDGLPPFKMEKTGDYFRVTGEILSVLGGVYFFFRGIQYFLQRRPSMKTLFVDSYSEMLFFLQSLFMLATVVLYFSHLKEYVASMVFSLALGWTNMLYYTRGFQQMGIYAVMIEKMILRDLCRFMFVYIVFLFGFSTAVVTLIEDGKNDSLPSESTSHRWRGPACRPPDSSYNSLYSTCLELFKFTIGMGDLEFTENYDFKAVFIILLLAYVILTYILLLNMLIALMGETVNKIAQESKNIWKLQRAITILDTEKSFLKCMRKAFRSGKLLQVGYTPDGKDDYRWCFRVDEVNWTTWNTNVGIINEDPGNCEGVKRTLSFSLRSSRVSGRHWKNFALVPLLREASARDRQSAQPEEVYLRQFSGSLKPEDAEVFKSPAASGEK

| SMILES | pIC50 [1] | pKi [2] |
| --- | --- | --- |
| O=C(Nc1cc(C(F)(F)F)cc(C(F)(F)F)c1)Nc1cccc2cnccc12 | 7.49 | 8.85 |
| COc1ccc(CNC(=O)Nc2cccc3cnccc23)cc1 | 7.35 | – |
| O=C(NCc1ccc(Cl)c(Cl)c1)Nc1cccc2cnccc12 | 8.40 | 8.05 |
| O=C(NCCc1cccc(C(F)(F)F)c1)Nc1cccc2cnccc12 | 7.72 | – |
| O=C(NCc1ccc(Cl)cc1)Nc1cccc2cnccc12 | 8.22 | – |
| O=C(NCCc1ccc(Cl)c(Cl)c1)Nc1cccc2cnccc12 | 8.00 | 7.77 |
| O=C(NCc1ccc(C(F)(F)F)cc1)Nc1cccc2cnccc12 | 8.52 | 8.30 |
| O=C(NCCc1ccc(OC(F)(F)F)cc1)Nc1cccc2cnccc12 | 7.96 | – |
| O=C(Nc1cccc(C(F)(F)F)c1)Nc1cccc2cnccc12 | 7.49 | 7.72 |
| O=C(NCc1cccc(C(F)(F)F)c1)Nc1cccc2cnccc12 | 7.96 | 7.64 |
| O=C(/C=C/c1ccccc1)Nc1cccc2cnccc12 | 5.82 | – |
| O=C(NCc1ccc(Cl)c(C(F)(F)F)c1)Nc1cccc2cnccc12 | 8.22 | 9.10 |
| CC(C)(C)c1ccc(/C=C/C(=O)Nc2cccc3cnccc23)cc1 | 8.30 | 8.92 |
| O=C(NCCc1ccccc1)Nc1cccc2cnccc12 | 6.00 | – |

More lines, in order of rising pIC50 [1], values ahead:

| pIC50 [1] | pKi [2] | SMILES |
| --- | --- | --- |
| 5.62 | 7.15 | CCCCCc1ccc(C(=O)Nc2cccc3cnccc23)cc1 |
| 6.17 | – | COc1ccc(CCNC(=O)Nc2cccc3cnccc23)cc1 |
| 6.31 | 6.48 | CCCCc1ccc(NC(=O)Nc2cccc3cnccc23)cc1 |
| 6.39 | 7.96 | CC(C)(C)c1ccc(CCC(=O)Nc2cccc3cnccc23)cc1 |
| 6.77 | 7.77 | O=C(Nc1ccc(Cl)c(Cl)c1)Nc1cccc2cnccc12 |
| 7.42 | 7.22 | O=C(CCc1ccc(C(F)(F)F)cc1)Nc1cccc2cnccc12 |
| 7.72 | 7.66 | O=C(NCCc1ccc(C(F)(F)F)cc1)Nc1cccc2cnccc12 |
| 7.89 | 8.40 | CCC(C)(C)c1ccc(CCC(=O)Nc2cccc3cnccc23)cc1 |
| 8.52 | – | CC(C)(C)c1ccc(CCNC(=O)Nc2cccc3cnccc23)cc1 |
| 8.52 | 9.52 | CC(C)(C)c1ccc(CNC(=O)Nc2cccc3cnccc23)cc1 |
| 8.52 | 8.89 | O=C(NCc1ccc(OC(F)(F)F)cc1)Nc1cccc2cnccc12 |
